Assay [1] addresses T1, Poa1p (Saccharomyces cerevisiae, UniProt P38218).
T1 sequence (P38218 1-177): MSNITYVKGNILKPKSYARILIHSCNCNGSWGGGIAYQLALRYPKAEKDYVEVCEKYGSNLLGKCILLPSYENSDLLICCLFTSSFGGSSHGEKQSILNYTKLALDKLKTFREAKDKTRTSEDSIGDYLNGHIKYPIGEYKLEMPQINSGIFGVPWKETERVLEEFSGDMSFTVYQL
In words: Inhibition of Appr1p phosphatase activity of Poa1p. The class given is biochemical. The method, boiled down:
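Candidate inhibitors were first surveyed at 10 mM under two conditions: 8 nM Poa1p with 26 nM Appr1p for 1 h, and 35 nM Poa1p with 5 μM Appr1p for 2 h. IC50 was then obtained by titrating inhibitor concentration with 35 nM Poa1p and 5 μM Appr1p for 2 h. Readout was radiolabeled Appr1p conversion, separated by TLC.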

In assay [2] the test system is Hal2p. In words: Inhibition of Appr1p phosphatase activity of Hal2p. The class given is biochemical, Saccharomyces cerevisiae. The conditions noted are these: Appr1p well below KM; data not shown. The method, boiled down:
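Purified His6-Hal2p at 104 nM was mixed with 5 nM Appr1p and each potential inhibitor at 10 mM. Incubation lasted long enough to convert ~50% of substrate without inhibitor. Labeled product was resolved by PEI-cellulose TLC and quantified by phosphorimaging.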

The target in assay [3] is T1, Poa1p. The assay is described as follows: KI for ADP-ribose by the method of Dixon. The class given is biochemical. In short, it runs like this: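 Ap*pr1p hydrolysis by 43 nM Poa1p at four fixed Appr1p concentrations (1–25 μM) with ADP-ribose 0–300 μM. Initial-rate inverses plotted against [ADP-ribose]; resulting slopes replotted against 1/[Appr1p]. KI derived from the secondary slope (KM/(Vmax·KI)) using known KM and Vmax for Appr1p. All fits by linear regression.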

Assay [4] has as its target T1, Poa1p. In words: Appr1p phosphatase assay, steady-state kinetics of Poa1p. The class given is biochemical.
Assay [5] relates to Hal2p. In words: Appr1p phosphatase and pAp phosphatase assay, steady-state kinetics of Hal2p. The class given is biochemical, Saccharomyces cerevisiae. As to conditions: for Km / kcat: substrate of Hal2p, 30°C, pH 7.5.
The next assay concerns yeast crude extracts. The assay is described as follows: Appr1p processing activity of yeast crude extracts. The class given is biochemical, Saccharomyces cerevisiae. As to conditions: for extract amount by which Appr1p is 50% processed: 17 nM Ap*pr1p, 1 h, 30°C. The method, boiled down:
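Yeast strains (BY4741 background: wild type, poa1, hal2, and the double deletion) were grown to A600 1.0, washed in cold water, stored at −70°C and lysed with glass beads. Extracts were assayed in 5-fold serial dilutions (starting 16, 29, 23 and 21 μg respectively) with 17 nM Ap*pr1p for 1 h at 30°C. Reactions were phenol:chloroform-treated and resolved on PEI-cellulose TLC.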

[6] abbreviates: read-out: Inhibition in survey at 10 mM competitor (IC50), 10 mM competitor, 8 nM Poa1p, 26 nM Appr1p, 1 h, and 35 nM Poa1p, 5 μM Appr1p, 2 h.
Where [7] appears, read: substrate of Poa1p, 30°C, pH 7.5, 21 nM Poa1p.

Read-outs that look alike come from different tables or passages of the source. A value given as a limit tells only on which side of the number the result lay.

The compound `Nc1ccn([C@@H]2O[C@H](CO)[C@@H](O)[C@H]2OP(=O)(O)O)c(=O)n1` [2′pC] displayed a half-maximal inhibitory concentration (IC50) against Poa1p [1] (35 nM Poa1p, 5 μM Appr1p, 2 h) of over 10 mM.

On to `O=C[C@H](O)COP(=O)(O)O` [glyceraldehyde-3p], for which the IC50 at Poa1p [1] (setting [6]) is over 10 mM.

Consider `Nc1ncnc2c1ncn2[C@@H]1O[C@H](COP(=O)(O)OP(=O)(O)OC[C@H]2OC(O)[C@H](O)[C@@H]2O)[C@@H](O)[C@H]1O` (stereo partly drawn) [ADPR, ADP-ribose], for which, at Poa1p [1] (35 nM Poa1p, 5 μM Appr1p, 2 h), the half-inhibitory concentration (IC50) turned out to be 0.03 mM. For the same compound, the “Inhibition of Appr1p phosphatase activity of Hal2p (in words)” value (“Inhibition … of Hal2p (in words)” below) in the assay with Hal2p [2] was “inhibited”. Also, on Poa1p [3] (43 nM Poa1p, varied Appr1p and ADP-ribose (0–300 μM), Dixon plot), affinity was put at a Ki of 0.017 mM. Besides, the mode of inhibition entry at Poa1p [3] (plots of inverse initial rates versus inhibitor concentration) was “classical competitive inhibition”.

Take `O=P(O)(O)OC[C@H]1OC(O)(CO)[C@@H](O)[C@@H]1O` (stereo partly drawn) [fructose-6p]: the IC50 on Poa1p [1] (setting [6]) is over 10 mM.

In the case of `O=P(O)(O)O[C@H]1O[C@H](CO)[C@@H](O)[C@H]1O` [ribose-1p], the half-inhibitory concentration (IC50) on Poa1p [1] (setting [6]) was over 10 mM.

`Nc1ncnc2c1ncn2[C@@H]1O[C@H](COP(=O)(O)O)[C@@H](OP(=O)(O)O)[C@H]1O` [pAp]: the half-inhibitory concentration (IC50) on Poa1p [1] (setting [6]) was over 10 mM. In addition, the “Inhibition … of Hal2p (in words)” value in the assay on Hal2p [2] was “inhibited”. The “Poa1p phosphatase activity on substrate (in words)” value on Poa1p [4] (conditions where a turnover of 0.005 min^−1 (0.3% of the activity with Appr1p) should be easily observed) was “no detectable activity”. Moreover, in the assay with Hal2p [5] (as measured by kcat/KM values), the “preference of Hal2p for pAp relative to Appr1p” value was 10^4 fold. Also, in the assay on Hal2p [5], the Michaelis constant (Km) is 0.1 µM and the turnover number (kcat) came out at 0.9 s⁻¹.

In the case of `Nc1ncnc2c1ncn2[C@@H]1O[C@H](COP(=O)(O)O)[C@@H](O)[C@H]1O` [5′pA, AMP], the IC50 on Poa1p [1] (setting [6]) was over 10 mM.

For `Nc1nc2c(ncn2[C@@H]2O[C@H](CO)[C@@H](O)[C@H]2OP(=O)(O)O)c(=O)[nH]1` [2′pG], at Poa1p [1] (setting [6]), the IC50 is over 10 mM. In addition, in the assay on Hal2p [2], the “Inhibition … of Hal2p (in words)” value was “inhibited”.

For the compound `NC(=O)c1ccc[n+]([C@H]2O[C@@H](COP(=O)([O-])OP(=O)(O)OC[C@H]3O[C@@H](n4cnc5c(N)ncnc54)[C@H](OP(=O)(O)O)[C@@H]3O)[C@H](O)[C@@H]2O)c1` [NADP], on Poa1p [1] (35 nM Poa1p, 5 μM Appr1p, 2 h), the IC50 worked out at 2 mM. Also, in the assay with Hal2p [2], the “Inhibition … of Hal2p (in words)” value was “inhibited”.

Turning to `O=C[C@H](O)[C@H](O)[C@H](O)COP(=O)(O)O` [ribose-5p, ribose 5-phosphate], the IC50 on Poa1p [1] is over 10 mM. The “Inhibition … of Hal2p (in words)” value in the assay with Hal2p [2] is listed as “inhibited”.

For `Nc1ncnc2c1ncn2[C@@H]1O[C@H](COP(=O)(O)OP(=O)(O)O)[C@@H](O)[C@H]1O` [ADP], the IC50 against Poa1p [1] (35 nM Poa1p, 5 μM Appr1p, 2 h) is over 10 mM.

`NC(=O)c1ccc[n+]([C@@H]2O[C@H](COP(=O)([O-])OP(=O)(O)OC[C@H]3O[C@@H](n4cnc5c(N)ncnc54)[C@H](O)[C@@H]3O)[C@@H](O)[C@H]2O)c1` [NAD] registered an IC50 at Poa1p [1] (35 nM Poa1p, 5 μM Appr1p, 2 h) of 1.5 mM.

Consider `O=P(O)(O)O[C@H]1O[C@H](CO)[C@@H](O)[C@H](O)[C@H]1O` [glucose-1p], for which, on Poa1p [1] (setting [6]), the IC50 is over 10 mM.

Turning to `Nc1ncnc2c1ncn2[C@@H]1O[C@H](CO)[C@@H](O)[C@H]1OP(=O)(O)O` [2′pA], the IC50 at Poa1p [1] (setting [6]) was over 10 mM.

For the compound `Nc1nc2c(ncn2[C@@H]2O[C@H](CO)[C@@H](OP(=O)(O)O)[C@H]2O)c(=O)[nH]1` [3′pG], the IC50 at Poa1p [1] (setting [6]) is over 10 mM. Besides, the “Inhibition of phosphatase activity remaining in poa1-Δ extract (in words)” value in the assay on yeast crude extracts (poa1-Δ extract, data not shown) is given as “inhibited”.

With `Nc1ncnc2c1ncn2[C@@H]1O[C@H](CO)[C@@H](OP(=O)(O)O)[C@H]1O` [3′pA], on Poa1p [1] (35 nM Poa1p, 5 μM Appr1p, 2 h), the IC50 is over 10 mM. Moreover, the “Inhibition … of Hal2p (in words)” value in the assay with Hal2p [2] is “inhibited”.

As to `Nc1ncnc2c1ncn2[C@@H]1O[C@H](COP(=O)(O)OP(=O)(O)OC[C@H]2O[C@@H](n3cnc4c(N)ncnc43)[C@H](O)[C@@H]2O)[C@@H](O)[C@H]1O` [AppA], 1 mM corresponded to half-maximal inhibition against Poa1p [1] (35 nM Poa1p, 5 μM Appr1p, 2 h) (IC50).

As for `Nc1ccn([C@@H]2O[C@H](CO)[C@@H](OP(=O)(O)O)[C@H]2O)c(=O)n1` [3′pC], the IC50 on Poa1p [1] (setting [6]) is over 10 mM.

In the case of `Nc1ncnc2c1ncn2[C@@H]1O[C@H](COP(=O)(O)OP(=O)(O)OC[C@H]2O[C@H](OP(=O)(O)O)[C@H](O)[C@@H]2O)[C@@H](O)[C@H]1O` [Appr1p, ADP-ribose-1″-phosphate], the “extract amount by which Appr1p is 50% processed” value worked out at 1.2 µg in the assay with yeast crude extracts (hal2-Δ extract); 33 µg in the assay on yeast crude extracts (poa1-Δ extract); 20 µg with yeast crude extracts (poa1-Δ, hal2-Δ double mutant extract); 1.8 µg in the assay with yeast crude extracts (wild-type extract). In addition, the “preference of Poa1p for Appr1p relative to pAp” value at Poa1p [4] (as measured by observed rates) was “at least 340 fold”. Also, the “kcat/KM difference in favor of Poa1p over Hal2p” value at Poa1p [4] (substrate Appr1p) is given as 14 fold. Further, the “lower KM of Poa1p relative to Hal2p” value on Poa1p [4] (substrate Appr1p) is reported as about 25 fold. Besides, the Michaelis-Menten constant (Km) was 2.8 µM on Poa1p [4] (setting [7]) and 74 µM in the assay on Hal2p [5]. Further, the values for the kcat on Poa1p [4] (setting [7]) and with Hal2p [5] were 0.0283 s⁻¹ and 0.0533 s⁻¹, respectively.
